Source: ChEMBL document CHEMBL1641591, “Inhibition of monoamine oxidase by selected C5- and C6-substituted isatin analogues” (Bioorg Med Chem, 2011)

How the values were obtained:
[1] = molecular target: T1, Amine oxidase [flavin-containing] A (Homo sapiens, UniProt P21397); assay: Inhibition of human recombinant MAOA expressed in insect cells by fluorescence assay
T1 sequence (P21397 whole entry): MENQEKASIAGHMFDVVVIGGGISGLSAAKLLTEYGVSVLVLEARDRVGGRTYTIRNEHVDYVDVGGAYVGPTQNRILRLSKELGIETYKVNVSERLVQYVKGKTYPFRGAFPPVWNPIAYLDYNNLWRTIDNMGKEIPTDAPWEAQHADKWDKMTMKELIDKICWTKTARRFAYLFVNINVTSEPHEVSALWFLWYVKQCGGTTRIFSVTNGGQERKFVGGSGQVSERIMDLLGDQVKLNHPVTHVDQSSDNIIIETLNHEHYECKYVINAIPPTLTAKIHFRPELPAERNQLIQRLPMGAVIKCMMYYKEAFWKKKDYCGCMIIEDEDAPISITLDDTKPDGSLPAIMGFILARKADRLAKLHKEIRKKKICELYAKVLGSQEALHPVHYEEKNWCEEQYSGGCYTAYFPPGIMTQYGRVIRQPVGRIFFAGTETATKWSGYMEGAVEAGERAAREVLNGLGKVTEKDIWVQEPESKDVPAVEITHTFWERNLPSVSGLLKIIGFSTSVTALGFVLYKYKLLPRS
Method in brief: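 Insect-cell microsomal recombinant human MAO-A (0.0075 mg/mL) in 100 mM potassium phosphate, pH 7.4, made isotonic with KCl, with 45 µM kynuramine. Incubated 20 min at 37 °C and stopped with NaOH. 4-Hydroxyquinoline was read by fluorescence (ex 310/em 400 nm) against a calibration curve.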

[2] = molecular target: T2, Amine oxidase [flavin-containing] B (Homo sapiens, UniProt P27338); assay: Inhibition of human recombinant MAOB expressed in insect cells at 100 uM by fluorescence assay
T2 sequence (P27338 whole entry): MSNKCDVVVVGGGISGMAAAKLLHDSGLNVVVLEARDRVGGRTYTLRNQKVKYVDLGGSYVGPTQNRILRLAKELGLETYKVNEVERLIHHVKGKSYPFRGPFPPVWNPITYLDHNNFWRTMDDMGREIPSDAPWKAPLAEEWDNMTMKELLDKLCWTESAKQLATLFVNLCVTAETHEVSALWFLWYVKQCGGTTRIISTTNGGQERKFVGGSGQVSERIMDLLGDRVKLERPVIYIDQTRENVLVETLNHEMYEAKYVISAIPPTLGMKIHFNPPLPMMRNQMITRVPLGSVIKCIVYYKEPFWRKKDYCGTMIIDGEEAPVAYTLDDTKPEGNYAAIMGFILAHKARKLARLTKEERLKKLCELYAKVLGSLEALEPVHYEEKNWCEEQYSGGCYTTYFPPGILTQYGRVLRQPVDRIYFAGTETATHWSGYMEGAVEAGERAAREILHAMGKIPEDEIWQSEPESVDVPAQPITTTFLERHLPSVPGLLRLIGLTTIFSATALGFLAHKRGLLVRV

Homo sapiens = organism: Homo sapiens; assay: Selectivity ratio of Ki for human recombinant MAOA to Ki for human recombinant MAOB
Method in brief: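 Ki values were obtained from duplicate kynuramine-oxidation IC50 data for insect-cell recombinant human MAO-A and MAO-B by the Cheng–Prusoff equation. […] The ratio is Ki(MAO-A)/Ki(MAO-B).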

[3] = molecular target: T2, Amine oxidase [flavin-containing] B; assay: Inhibition of human recombinant MAOB expressed in insect cells by fluorescence assay; format: cell-based
[4] = molecular target: T1, Amine oxidase [flavin-containing] A; assay: Inhibition of human recombinant MAOA expressed in insect cells at 100 uM by fluorescence assay
[5] = molecular target: T1, Amine oxidase [flavin-containing] A; assay: Competitive inhibition of human recombinant MAOA expressed in insect cells at 2.5 to 10 uM by Lineweaver-Burk plot analysis
[6] = molecular target: T1, Amine oxidase [flavin-containing] A; assay: Inhibition of human recombinant MAOA expressed in insect cells at 9.76 uM by fluorescence assay; conditions: TDE = time-dependent effect
Method in brief: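 Reversibility test: recombinant human MAO-A (0.03 mg/mL) was preincubated 0, 15, 30 or 60 min at 37 °C with 9.76 µM inhibitor in isotonic pH 7.4 phosphate buffer. […] Residual rate was measured by 4-hydroxyquinoline fluorescence, in triplicate, mean ± SD.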

[7] = molecular target: T2, Amine oxidase [flavin-containing] B; assay: Inhibition of human recombinant MAOB expressed in insect cells at 2.8 uM by fluorescence assay; conditions: TDE = time-dependent effect
[8] = molecular target: T2, Amine oxidase [flavin-containing] B; assay: Competitive inhibition of human recombinant MAOB expressed in insect cells at 0.125 to 0.5 uM by Lineweaver-Burk plot analysis
Method in brief: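 Recombinant human MAO-B from insect cells (0.015 mg/mL) was run with 15–90 µM kynuramine, without inhibitor and with 0.125, 0.25 or 0.5 µM inhibitor. The assay was otherwise the standard fluorescence procedure. Lineweaver–Burk plots were fitted by linear regression.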

IC50 [1] [µM] | Ki [1] [µM] | Ratio Ki (Homo sapiens) | IC50 [3] [µM] | Ki [3] [µM] | inhibition (INH) [4] | inhibition (INH) [5] | inhibition (INH) [6] | inhibition (INH) [7] | inhibition (INH) [8] | Structure (SMILES) | inhibition (INH) [2]
30.4 | 8.01 | 3.24 | 5.74 | 2.47 | – | – | – | – | – | Nc1cccc(/C=C/c2ccccc2)c1 | –
– | – | – | 5.55 | 2.39 | Not Active | – | – | – | – | Cl.Nc1ccc(CCCCc2ccccc2)cc1 | –
2.72 | 0.717 | – | – | – | – | – | – | – | – | O=C1Nc2cc(/C=C/c3ccccc3)ccc2C1=O [(E)-6-STYRYLISATIN] | –
4.88 | 1.29 | 2.13 | 1.4 | 0.603 | – | Active | tde | tde | Active | O=C1Nc2ccc(CCc3ccccc3)cc2C1=O | –
62.2 | 16.4 | 3.84 | 9.91 | 4.27 | – | – | – | – | – | O=C1Nc2cc(Oc3ccccc3)ccc2C1=O | –
– | – | – | – | – | Not Active | – | – | – | – | Nc1cccc(Oc2ccccc2)c1 [3-PHENOXYANILINE] | –
355 | 93.5 | – | – | – | – | – | – | – | – | Nc1cccc(CCc2ccccc2)c1 | –
2.19 | 0.577 | 2030 | 0.00066 | 0.00028 | – | – | – | – | – | O=C1Nc2ccc(CCCCc3ccccc3)cc2C1=O | –
0.562 | 0.148 | 0.289 | 1.19 | 0.513 | – | – | – | – | – | O=C1Nc2ccc(-c3ccccc3)cc2C1=O | –
4.64 | 1.22 | 0.333 | 8.52 | 3.67 | – | – | – | – | – | O=C1Nc2cc(-c3ccccc3)ccc2C1=O | –
9.44 | 2.49 | 3.75 | 1.54 | 0.663 | – | – | – | – | – | O=C1Nc2ccc(Oc3ccccc3)cc2C1=O | –
191 | 50.3 | 9.13 | 12.8 | 5.51 | – | – | – | – | – | Nc1ccc(OCc2ccccc2)cc1 [4-BENZYLOXYANILINE] | –
466 | 123 | 12.2 | 23.4 | 10.1 | – | – | – | – | – | Nc1cccc(OCc2ccccc2)c1 [3-(BENZYLOXY)ANILINE] | –
12.2 | 3.21 | 113 | 0.066 | 0.028 | – | – | – | – | – | O=C1Nc2ccc(Oc3ccc(Cl)cc3)cc2C1=O | –
91.4 | 24.1 | 0.185 | 303 | 131 | – | – | – | – | – | Nc1ccc(Oc2ccccc2)cc1 [4-PHENOXYANILINE] | –
6.93 | 1.83 | 0.427 | 9.93 | 4.28 | – | – | – | – | – | O=C1Nc2cc(CCc3ccccc3)ccc2C1=O | –
72.4 | 19.1 | 321 | 0.138 | 0.059 | – | – | – | – | – | O=C1Nc2cc(OCc3ccccc3)ccc2C1=O | –
0.233 | 0.061 | 15.8 | 0.009 | 0.004 | – | – | – | – | – | O=C1Nc2ccc(/C=C/c3ccccc3)cc2C1=O | –
4.62 | 1.22 | 27.4 | 0.103 | 0.044 | – | – | – | – | – | O=C1Nc2ccc(OCc3ccccc3)cc2C1=O | –
25.3 | 6.67 | 2.44 | 6.34 | 2.73 | – | – | – | – | – | Nc1ccc(/C=C/c2ccccc2)cc1 [(E)-4-STYRYLANILINE] | –
131 | 34.5 | – | – | – | – | – | – | – | – | Nc1ccc(CCc2ccccc2)cc1 | –
29.3 | 7.72 | 1.07 | 16.8 | 7.24 | – | – | – | – | – | Nc1ccc(Oc2ccc(Cl)cc2)cc1 | –

Structure (SMILES) | IC50 [1] [µM] | Ki [1] [µM] | Ratio Ki (Homo sapiens) | IC50 [3] [µM] | Ki [3] [µM] | inhibition (INH) [4] | inhibition (INH) [5] | inhibition (INH) [6] | inhibition (INH) [7] | inhibition (INH) [8] | inhibition (INH) [2]
Nc1cccc(-c2ccccc2)c1 | 68.6 | 18.1 | – | – | – | – | – | – | – | – | Not Active
Nc1ccc(-c2ccccc2)cc1 [BIPHENYL-4-AMINE] | – | – | – | – | – | Not Active | – | – | – | – | Not Active
